The subject of one series is Liver. Briefly: (§1) Half life in mouse liver microsomes. It counts as ADME. The settings on record: microsomes. A general note: Liver microsomes are vesicles of endoplasmic reticulum, rich in cytochrome P450 enzymes.
Series [1] has as its target Botulinum neurotoxin type A (Clostridium botulinum) (UniProt P0DPI0). Briefly: Inhibition of Clostridium botulinum recombinant BoNT/A light chain using N-terminal acetylated, C-terminal aminated SNAP-25 (187-203) as substrate at 20 uM by reverse-phase HPLC analysis. The method in brief: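 Recombinant BoNT/A LC with SNAP-25 187–203 peptide substrate in 40 mM HEPES–0.05% Tween, pH 7.3, with 0.5 mg/mL BSA and 50 μM excess Zn, at 37 °C. Quenched with TFA; reverse-phase HPLC product/substrate peak areas give percent inhibition, run in duplicate.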

For series [2], the target named is Botulinum neurotoxin type A (Clostridium botulinum, UniProt P0DPI0). Kind of series: Inhibition of Clostridium botulinum recombinant BoNT/A light chain using N-terminal acetylated, C-terminal aminated SNAP-25 (187-203) as substrate by reverse-phase HPLC analysis. The method in brief:
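Same HPLC LC cleavage assay (pH 7.3 HEPES/Tween, BSA, excess Zn, 37 °C). […] Ki comes from velocity versus substrate at several inhibitor levels, globally fit to a competitive model.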

Series [3] concerns Plasmodium falciparum. Briefly: Antimalarial activity against CQ, MFQ-susceptible Plasmodium falciparum D6 clone Sierra 1/UNC isolate assessed as inhibition of parasite proliferation by MSF assay. The class given is functional, organism-based. In a few lines: (§2)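 SYBR Green I fluorescence (MSF) microtiter drug-sensitivity assay: malarial DNA content is the measure of in vitro parasite proliferation. Resistance index is the IC90 ratio of the resistant strain to D6.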

The next series concerns Liver microsome. Briefly: Half life in human liver microsomes. It counts as ADME. The settings on record: microsomes.
Series [4] concerns Plasmodium falciparum. Kind of series: Antimalarial activity against CQ-resistant, MFQ-susceptible Plasmodium falciparum W2 clone Indochina 1 isolate assessed as inhibition of parasite proliferation by MSF assay. The class given is functional, organism-based. The method in brief: as §2
The subject of series [5] is Plasmodium falciparum. Kind of series: Resistance index, ratio of IC90 for CQ, MFQ-resistant Plasmodium falciparum TM91C235 clone Southeast asian isolate to IC90 for CQ, MFQ-susceptible Plasmodium falciparum D6 clone Sierra 1/UNC isolate. It counts as functional. In a few lines: as §2
Series [6] can be described thus: Selectivity index, ratio of IC50 for human HepG2 cells to IC50 for CQ, MFQ-susceptible Plasmodium falciparum D6 clone Sierra 1/UNC isolate. The class given is toxicity, cell-based. The settings on record: read-out: Ratio IC50.
A further series has as its system PBMC. Briefly: Cytotoxicity against human PBMC assessed as inhibition of cell survival after 72 hrs. It counts as cell-based. In a few lines: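 PBMC from heparinized healthy-donor blood (Histopaque) in RPMI-1640 with 10% FCS and PHA stimulation, 200 000 cells/well, with compounds in DMSO, 72 h at 37 °C, 6% CO2.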
A short description of series [7]: Selectivity index, ratio of IC50 for human HepG2 cells to IC50 for CQ, MFQ-resistant Plasmodium falciparum TM91C235 clone Southeast asian isolate. The class given is toxicity, cell-based. The settings on record: read-out: Ratio IC50.
The next series has as its system HepG2. Briefly: Cytotoxicity against human HepG2 cells assessed as cell viability after 48 hrs by MTT assay. The class given is cell-based. As to conditions: HepG2, 48 h.
Series [8] relates to Plasmodium falciparum. Kind of series: Resistance index, ratio of IC90 for CQ-resistant, MFQ-susceptible Plasmodium falciparum W2 clone Indochina 1 isolate to IC90 for CQ, MFQ-susceptible Plasmodium falciparum D6 clone Sierra 1/UNC isolate. It counts as functional. In a few lines:
as §2

For series [9], the system named is Plasmodium falciparum. Briefly: Antimalarial activity against CQ, MFQ-resistant Plasmodium falciparum TM91C235 clone Southeast asian isolate assessed as inhibition of parasite proliferation by MSF assay. The class given is functional, organism-based. In a few lines:
as §2

Series [10] in a line: Selectivity index, ratio of IC50 for human HepG2 cells to IC50 for CQ-resistant, MFQ-susceptible Plasmodium falciparum W2 clone Indochina 1 isolate. It counts as toxicity, cell-based. As to conditions: read-out: Ratio IC50.
A short description of series [11]: as §1. The class given is ADME. As to conditions: liver microsomes.

The structures appear in SMILES notation.

Sequence of Botulinum neurotoxin type A (P0DPI0 2-448 limits assumed): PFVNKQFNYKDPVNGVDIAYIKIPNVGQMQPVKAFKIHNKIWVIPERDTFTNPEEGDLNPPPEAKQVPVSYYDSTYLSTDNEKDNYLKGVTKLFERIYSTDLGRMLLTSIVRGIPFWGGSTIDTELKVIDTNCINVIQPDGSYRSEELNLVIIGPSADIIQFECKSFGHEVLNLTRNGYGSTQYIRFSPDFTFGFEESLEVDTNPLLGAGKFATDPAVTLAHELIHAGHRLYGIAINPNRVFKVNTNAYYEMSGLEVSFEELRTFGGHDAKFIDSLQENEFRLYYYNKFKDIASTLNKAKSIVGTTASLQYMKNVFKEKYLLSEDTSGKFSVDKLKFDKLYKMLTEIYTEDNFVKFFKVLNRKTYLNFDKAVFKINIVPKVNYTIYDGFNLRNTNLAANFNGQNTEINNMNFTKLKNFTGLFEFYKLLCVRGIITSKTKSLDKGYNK
Sequence of Botulinum neurotoxin type A (Clostridium botulinum) (P0DPI0 2-448 limits assumed): as above

For `CC(=O)O[C@H]1C[C@H]2[C@@H]([C@H](OC(C)=O)C[C@@H]3C[C@H](O)CC[C@@]32C)[C@@H]2CC[C@H]([C@H](C)CCCNCCNc3ccnc4cc(Cl)ccc34)[C@@]12C`, the t1/2 came out at 30 min in the series on Liver and 7 min in the series on Liver microsome. In [1], the inhibition stood at 69.4%. Moreover, the IC50 in series [2] is 4.68 µM; with Plasmodium falciparum [3], 0.00291 µM; with PBMC, 2.81 µM; in the series with HepG2, 2.73 µM; with Plasmodium falciparum [9], 0.00671 µM. In addition, the IC90 with Plasmodium falciparum [3] turned out to be 0.00513 µM; in the series on Plasmodium falciparum [4], 0.0107 µM; in the series with Plasmodium falciparum [9], 0.0133 µM. Further, the Ratio with Plasmodium falciparum [5] is given as 2.58; in the series with Plasmodium falciparum [8], 2.08. Further, the selectivity ratio came to 938 in [6], 407 in series [7] and 415 in [10].
In the case of `CC(=O)O[C@H]1C[C@H]2[C@@H]([C@H](OC(C)=O)C[C@@H]3C[C@H](NS(C)(=O)=O)CC[C@@]32C)[C@@H]2CC[C@H]([C@H](C)CCCN(C)CCNc3ccnc4cc(Cl)ccc34)[C@@]12C`, the t1/2 in the series on Liver stood at 47 min; with Liver microsome, 14 min. The inhibition in series [1] came out at 33.8%. In addition, the IC50 is 25 µM in [2]; 0.00535 µM with Plasmodium falciparum [3]; 0.0121 µM in the series with Plasmodium falciparum [4]; 14.5 µM in the series with HepG2; 0.00659 µM in the series with Plasmodium falciparum [9]. The IC90 with Plasmodium falciparum [3] is 0.0102 µM; in the series on Plasmodium falciparum [4] it was 0.0168 µM; in the series on Plasmodium falciparum [9] it was 0.0126 µM. In addition, the Ratio is given as 1.24 in the series on Plasmodium falciparum [5] and 1.65 with Plasmodium falciparum [8]. The selectivity ratio is 2710 in series [6], 2200 in series [7] and 1190 in series [10].
For `CC(=O)O[C@H]1C[C@H]2[C@@H]([C@H](OC(C)=O)C[C@@H]3C[C@H](O)CC[C@@]32C)[C@@H]2CC[C@H]([C@H](C)CCCNCCCNc3ccnc4cc(Cl)ccc34)[C@@]12C`, the half-life in series [11] came to 60 min. Moreover, the inhibition in series [1] came to 69.9%. Besides, the IC50 is 5.18 µM in series [2]; 0.0093 µM in the series with Plasmodium falciparum [3]; 0.0128 µM in the series on Plasmodium falciparum [4]; 1.07 µM in the series on HepG2; 0.0119 µM in the series on Plasmodium falciparum [9]. In addition, the IC90 came to 0.0165 µM in the series with Plasmodium falciparum [3], 0.0188 µM with Plasmodium falciparum [4] and 0.0303 µM in the series on Plasmodium falciparum [9]. Further, the t1/2 with Liver microsome was found to be 8 min. Further, the Ratio in the series with Plasmodium falciparum [5] turned out to be 1.84; in the series on Plasmodium falciparum [8] it was 1.14. Further, the selectivity ratio in series [6] worked out at 115; in series [7], 90; in [10] it was 84.
As for `CC(=O)O[C@H]1C[C@H]2[C@@H]([C@H](OC(C)=O)C[C@@H]3C[C@H](NS(C)(=O)=O)CC[C@@]32C)[C@@H]2CC[C@H]([C@H](C)CCCN(C)CCCNc3ccnc4cc(Cl)ccc34)[C@@]12C`, the half-life in series [11] was 60 min. In addition, in series [1], the inhibition stood at 55.6%. Moreover, the IC50 in series [2] was 8.21 µM; in the series with Plasmodium falciparum [3] it was 0.0317 µM; with Plasmodium falciparum [4] it was 0.0305 µM; in the series with HepG2, 2.83 µM; in the series with Plasmodium falciparum [9], 0.0203 µM. In addition, the figures for the IC90 in the series on Plasmodium falciparum [3], in the series on Plasmodium falciparum [4] and in the series on Plasmodium falciparum [9] were 0.0559 µM, 0.0547 µM and 0.0286 µM, respectively. For the same compound, the t1/2 in the series with Liver microsome came out at 11 min. For the same compound, the Ratio in the series on Plasmodium falciparum [5] stood at 0.51; in the series on Plasmodium falciparum [8], 0.98. Moreover, the results for the selectivity ratio in series [6], in series [7] and in series [10] were 89, 139 and 93, respectively.
Compound `CC(=O)O[C@H]1C[C@H]2[C@@H]([C@H](OC(C)=O)C[C@@H]3C[C@H](N(C)C)CC[C@@]32C)[C@@H]2CC[C@H]([C@H](C)CCCN(C)CCNc3ccnc4cc(Cl)ccc34)[C@@]12C` came in with a half-life in series [11] of 60 min. In [1], the inhibition stood at 85.5%. In addition, the IC50 in series [2] amounted to 2.27 µM; in the series with Plasmodium falciparum [3], 0.00235 µM; with Plasmodium falciparum [4], 0.00135 µM; with PBMC, 2.52 µM; in the series with HepG2, 9.21 µM; with Plasmodium falciparum [9] it was 0.0029 µM. Moreover, the values for the IC90 in the series with Plasmodium falciparum [3], with Plasmodium falciparum [4] and in the series on Plasmodium falciparum [9] were 0.00263 µM, 0.00135 µM and 0.00332 µM, respectively. The compound further registered a t1/2 with Liver microsome of 27 min. The figures for the Ratio with Plasmodium falciparum [5] and in the series with Plasmodium falciparum [8] were 1.26 and 0.51, respectively. In addition, the selectivity ratio came out at 3920 in [6], 3180 in series [7] and 6820 in series [10].
Consider `CC(=O)O[C@H]1C[C@H]2[C@@H]([C@H](OC(C)=O)C[C@@H]3CC(=O)CC[C@@]32C)[C@@H]2CC[C@H]([C@H](C)CCCNCCNc3ccnc4cc(Cl)ccc34)[C@@]12C`, for which the t1/2 is 13 min in the series on Liver and 6 min in the series on Liver microsome. In series [1], the inhibition is 67.1%. For the same compound, the IC50 was 5.7 µM in series [2]; 0.00338 µM with Plasmodium falciparum [3]; 0.00647 µM in the series with Plasmodium falciparum [4]; 52.2 µM in the series with PBMC; 1.93 µM with HepG2; 0.0176 µM with Plasmodium falciparum [9]. Further, the 90% effect concentration (IC90) was 0.00456 µM in the series on Plasmodium falciparum [3], 0.0141 µM with Plasmodium falciparum [4] and 0.0367 µM in the series on Plasmodium falciparum [9]. Further, the Ratio is 8.06 with Plasmodium falciparum [5] and 3.09 in the series on Plasmodium falciparum [8]. The selectivity ratio came to 571 in [6], 109 in [7] and 299 in [10].
As to `CC(=O)O[C@H]1C[C@H]2[C@@H]([C@H](OC(C)=O)C[C@@H]3CC(=O)CC[C@@]32C)[C@@H]2CC[C@H]([C@H](C)CCCNCCCNc3ccnc4cc(Cl)ccc34)[C@@]12C`, the t1/2 in the series with Liver is on record as 6 min; in the series with Liver microsome it was 14 min. Besides, the inhibition in [1] amounted to 72.9%. Also, the half-inhibitory concentration (IC50) in series [2] was 2.32 µM; in the series with Plasmodium falciparum [3], 0.00612 µM; with Plasmodium falciparum [4] it was 0.00689 µM; with PBMC, 2.61 µM; in the series with HepG2, 1.11 µM; in the series with Plasmodium falciparum [9] it was 0.00919 µM. Further, the values for the IC90 in the series on Plasmodium falciparum [3], in the series on Plasmodium falciparum [4] and in the series on Plasmodium falciparum [9] were 0.01 µM, 0.0121 µM and 0.0181 µM, respectively. For the same compound, the Ratio in the series on Plasmodium falciparum [5] is 1.81; in the series with Plasmodium falciparum [8], 1.21. Further, the selectivity ratio was determined as 182 in series [6], 121 in [7] and 161 in series [10].
For the compound `CC(=O)O[C@H]1C[C@H]2[C@@H]([C@H](OC(C)=O)C[C@@H]3C[C@H](NS(C)(=O)=O)CC[C@@]32C)[C@@H]2CC[C@H]([C@H](C)CCCNCCCNc3ccnc4cc(Cl)ccc34)[C@@]12C`, the t1/2 with Liver is reported as 47 min; in the series with Liver microsome it was 11 min. Further, the inhibition in series [1] was found to be 72.9%. The IC50 in [2] is 3.25 µM; in the series with Plasmodium falciparum [3], 0.0375 µM; in the series on Plasmodium falciparum [4], 0.0344 µM; with HepG2, 4.46 µM; in the series on Plasmodium falciparum [9] it was 0.0303 µM. Further, the figures for the IC90 in the series on Plasmodium falciparum [3], with Plasmodium falciparum [4] and in the series with Plasmodium falciparum [9] were 0.0747 µM, 0.0964 µM and 0.0562 µM, respectively. Further, the Ratio in the series with Plasmodium falciparum [5] came to 0.75; with Plasmodium falciparum [8], 1.29. Besides, the selectivity ratio in [6] turned out to be 119; in series [7], 147; in series [10], 130.

In general, inhibition refers to the share of the control response that was lost under treatment. For orientation: IC50 means the midpoint of a concentration-inhibition curve. One may read the IC90 as the concentration needed for an effect of 90%. The term half-life denotes the time in which the quantity being followed falls by half. High values mean slow loss, low ones fast loss.

The values above are taken from ChEMBL document CHEMBL3259704, “Second generation steroidal 4-aminoquinolines are potent, dual-target inhibitors of the botulinum neurotoxin serotype A metalloprotease and P. falciparum malaria” (J Med Chem, 2014).
